Laboratory results as given in ChEMBL document CHEMBL2046418, “Pyrrolidinobenzoic acid inhibitors of influenza virus neuraminidase: the hydrophobic side chain influences type A subtype selectivity” (Bioorg Med Chem, 2012).

Columns and labels:
Neuraminidase [1] = target: T1, Neuraminidase (Influenza A virus, UniProt B4URF0); assay: Inhibition of Influenza A virus (A/Wisconsin/67/2005(H3N2)) neuraminidase using fluorogenic substrate 2'-(4-methylumbelliferyl)-alpha-D-N-acetylneuraminic acid preincubated with inhibitor for 30 mins measured after 15 mins by fluorescence analysis
Summary of the method: (§1)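 Purified intact virions served as the NA source. They were preincubated 30 min at room temperature with two-fold inhibitor dilutions in 50 mM sodium acetate pH 6.0, 100 µM CaCl2, 320 µM MgCl2 and 60 mM NaCl. 100 µM MUNANA was added, then incubated 15 min at 37 °C and stopped with 5 volumes 0.2 M glycine-NaOH pH 11. IC50 came from a log(inhibitor)-normalized response fit, cross-checked from the linear region of fractional activity versus concentration.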

Neuraminidase [2] = target: T1, Neuraminidase; assay: Inhibition of Influenza A virus (A/Oklahoma/3052/2009(H1N1)) neuraminidase using fluorogenic substrate 2'-(4-methylumbelliferyl)-alpha-D-N-acetylneuraminic acid preincubated with inhibitor for 30 mins measured after 15 mins by fluorescence analysis; summary of the method: as §1
[3] = Inhibition of Influenza B virus (B/Malaysia/2506/2004) neuraminidase using fluorogenic substrate 2'-(4-methylumbelliferyl)-alpha-D-N-acetylneuraminic acid preincubated with inhibitor for 30 mins measured after 15 mins by fluorescence analysis; summary of the method: as §1
Neuraminidase [4] = target: T1, Neuraminidase; assay: Inhibition of Influenza A virus (A/Brisbane/59/2007(H1N1)) neuraminidase using fluorogenic substrate 2'-(4-methylumbelliferyl)-alpha-D-N-acetylneuraminic acid preincubated with inhibitor for 30 mins measured after 15 mins by fluorescence analysis; summary of the method: as §1
Neuraminidase [5] = target: T1, Neuraminidase; assay: Inhibition of Influenza A virus (A/Uruguay/716/2007(H3N2)) neuraminidase using fluorogenic substrate 2'-(4-methylumbelliferyl)-alpha-D-N-acetylneuraminic acid preincubated with inhibitor for 30 mins measured after 15 mins by fluorescence analysis; summary of the method: as §1
Neuraminidase [6] = target: T1, Neuraminidase; assay: Inhibition of Influenza A virus (A/Solomon Islands/3/2006(H1N1)) neuraminidase using fluorogenic substrate 2'-(4-methylumbelliferyl)-alpha-D-N-acetylneuraminic acid preincubated with inhibitor for 30 mins measured after 15 mins by fluorescence analysis; summary of the method: as §1
[7] = Inhibition of Influenza B virus (B/Malayasia/5206/04) neuraminidase using fluorogenic substrate 2'-(4-methylumbelliferyl)-alpha-D-N-acetylneuraminic acid preincubated with inhibitor for 30 mins measured after 15 mins by fluorescence analysis; summary of the method: as §1
Neuraminidase [8] = target: T1, Neuraminidase; assay: Inhibition of influenza A virus avian N9 neuraminidase
[9] = target: Neuraminidase (Influenza A virus (A/Puerto Rico/8/1934(H1N1)), UniProt P03468); assay: Inhibition of Influenza A virus (A/Puerto Rico/8/1934(H1N1)) neuraminidase using fluorogenic substrate 2'-(4-methylumbelliferyl)-alpha-D-N-acetylneuraminic acid preincubated with inhibitor for 30 mins measured after 15 mins by fluorescence analysis
Summary of the method: (§2)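 Enzyme source was purified intact virions. Then 100 μM 2'-(4-methylumbelliferyl)-α-D-N-acetylneuraminic acid was added and incubated 15 min at 37 °C. Reactions were stopped with 0.2 M glycine-NaOH pH 11. IC50 came from normalized log(inhibitor)-response fitting, cross-checked against the linear region of fractional activity versus concentration.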

Neuraminidase [10] = target: Neuraminidase (Influenza A virus (strain A/Udorn/307/1972 H3N2), UniProt P0DOF9); assay: Inhibition of Influenza A virus (A/udorn/1972(H3N2)) neuraminidase using fluorogenic substrate 2'-(4-methylumbelliferyl)-alpha-D-N-acetylneuraminic acid preincubated with inhibitor for 30 mins measured after 15 mins by fluorescence analysis; summary of the method: as §1
Neuraminidase [11] = target: Neuraminidase (Influenza B virus (strain B/Lee/1940), UniProt P03474); assay: Inhibition of Influenza B virus (B/Lee/1940) neuraminidase using fluorogenic substrate 2'-(4-methylumbelliferyl)-alpha-D-N-acetylneuraminic acid preincubated with inhibitor for 30 mins measured after 15 mins by fluorescence analysis; summary of the method: as §2
[12] = Inhibition of influenza B virus neuraminidase
Summary of the method: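 Purified intact influenza B virions as neuraminidase source. Preincubated 30 min at room temperature with two-fold inhibitor dilutions in 50 mM sodium acetate pH 6.0, 100 μM CaCl2, 320 μM MgCl2, 60 mM NaCl. Then 100 μM 2'-(4-methylumbelliferyl)-α-D-N-acetylneuraminic acid, 15 min at 37 °C, stopped with 5 volumes 0.2 M glycine-NaOH pH 11. Fluorescence read-out. IC50 from log(inhibitor) vs normalized response, cross-checked against the linear region of the fractional-activity curve.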

Neuraminidase [13] = target: T1, Neuraminidase; assay: Inhibition of influenza A virus neuraminidase; summary of the method: as §2

CCC(=Cc1cc(C(=O)O)ccc1N1C(=O)CCC1(CO)CO)CC
IC50 (Neuraminidase [1]): 0.41 µM
IC50 (Neuraminidase [2]): 3.4 µM
IC50 [3]: 120 µM

CCC(CC)OCc1cc(C(=O)O)ccc1N1C(=O)CCC1(CO)CO
IC50 (Neuraminidase [4]): 1 µM
IC50 (Neuraminidase [5]): 0.5 µM
IC50 (Neuraminidase [6]): 0.8 µM
IC50 [7]: 30 µM

CC(C)Cc1cc(C(=O)O)ccc1N1C(=O)CCC1(CO)CO
IC50 (Neuraminidase [5]): 3 µM
IC50 [3]: 140 µM

CCC(C)OCc1cc(C(=O)O)ccc1N1C(=O)CCC1(CO)CO (centres undefined)
IC50 (Neuraminidase [5]): 0.2 µM
IC50 (Neuraminidase [6]): 11 µM
IC50 [7]: 80 µM

CCC(CC)Nc1cc(C(=O)O)ccc1N1C(=O)CCC1(CO)CO
IC50 (Neuraminidase [8]): 0.048 µM
IC50 [9]: 79 µM
IC50 (Neuraminidase [10]): 0.49 µM
IC50 (Neuraminidase [11]): 271 µM

CC(=O)N[C@H]1[C@H]([C@H](O)[C@H](O)CO)OC(C(=O)O)=C[C@@H]1O [NEU5AC2EN]
Ki [12]: 4 µM
Ki (Neuraminidase [13]): 4 µM

O=C(O)c1ccc(N2C(=O)CCC2(CO)CO)c(COc2ccccc2)c1
IC50 (Neuraminidase [5]): 40 µM
IC50 (Neuraminidase [6]): 400 µM

CC(C)OCc1cc(C(=O)O)ccc1N1C(=O)CCC1(CO)CO
IC50 (Neuraminidase [4]): > 10000 µM
IC50 (Neuraminidase [5]): 4000 µM

O=C(O)c1ccc(N2C(=O)CCC2(CO)CO)c(COCc2ccccc2)c1
IC50 (Neuraminidase [5]): 200 µM
IC50 (Neuraminidase [6]): 1600 µM

CCCC(CCC)Cc1cc(C(=O)O)ccc1N1C(=O)CCC1(CO)CO
IC50 (Neuraminidase [1]): 0.5 µM
IC50 [3]: 190 µM

CCC(CC)Cc1cc(C(=O)O)ccc1N1C(=O)CCC1(CO)CO
IC50 (Neuraminidase [1]): 0.2 µM
IC50 (Neuraminidase [2]): 3.2 µM
IC50 [3]: 32 µM
